Laboratory results reported in ChEMBL document CHEMBL1154647, “Synthesis, spectral characterization and biological evaluation of phosphorylated derivatives of galanthamine” (Eur J Med Chem, 2010).
In brackets after ≈: the same amount, converted by molar mass.

How the values were obtained:
Brain [1] = assay: Antioxidant activity in Wistar rat brain assessed as inhibition of lipid peroxidation; assay type: functional, tissue-based
Brain [2] = assay: Antioxidant activity in Wistar rat brain assessed as glutathione content; assay type: functional
Summary of the method: (§1)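 Wistar rat brain was homogenised 1:40 (w/v) in 0.1 M phosphate buffer, pH 7.4, with 1 mM EDTA. Total glutathione (GSH + GSSG) and reduced GSH were assayed spectrophotometrically from optical density, using net rate against a standard-curve slope and intercept, times a dilution factor. Homogenate protein was measured by the Lowry method.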

Escherichia coli [3] = assay: Antibacterial activity against Escherichia coli at 1 mg/mL after 18 hrs by disc diffusion assay; assay type: functional; conditions: read-out: IZ
Summary of the method: (§2)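 Bacteria were grown in nutrient broth at 37 °C for 18 h on a rotary shaker at 150 rpm. Compounds were dissolved in DMF. Nutrient agar plates were dried at 35–36 °C for about 30 min, and test strains were spread on the surface. Discs were applied, and plates were inverted and incubated at 37 °C. A DMF blank was run.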

Catalase = molecular target: T1, Catalase (Rattus norvegicus, UniProt P04762); assay: Inhibition of catalase in Wistar rat brain
T1 sequence (P04762 whole entry): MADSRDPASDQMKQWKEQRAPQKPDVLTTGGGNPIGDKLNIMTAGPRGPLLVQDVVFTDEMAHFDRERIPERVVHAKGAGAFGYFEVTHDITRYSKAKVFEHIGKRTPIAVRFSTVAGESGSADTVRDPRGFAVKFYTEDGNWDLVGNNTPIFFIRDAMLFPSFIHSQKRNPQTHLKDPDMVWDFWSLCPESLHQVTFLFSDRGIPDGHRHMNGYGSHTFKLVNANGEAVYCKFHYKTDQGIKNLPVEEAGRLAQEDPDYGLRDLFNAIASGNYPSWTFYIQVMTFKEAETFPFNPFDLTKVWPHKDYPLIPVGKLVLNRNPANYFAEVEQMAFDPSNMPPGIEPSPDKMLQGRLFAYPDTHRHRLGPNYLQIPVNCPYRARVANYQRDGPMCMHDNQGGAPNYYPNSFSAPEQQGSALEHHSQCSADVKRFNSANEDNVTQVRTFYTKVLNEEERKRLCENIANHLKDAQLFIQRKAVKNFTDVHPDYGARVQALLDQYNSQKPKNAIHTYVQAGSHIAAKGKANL

Escherichia coli [4] = assay: Antibacterial activity against Escherichia coli at 2 mg/mL after 18 hrs by disc diffusion assay; assay type: functional; conditions: read-out: IZ; summary of the method: as §2
Bacillus subtilis [5] = assay: Antibacterial activity against Bacillus subtilis at 1 mg/mL after 18 hrs by disc diffusion assay; assay type: functional; conditions: read-out: IZ; summary of the method: as §2
Klebsiella pneumoniae [6] = assay: Antibacterial activity against Klebsiella pneumoniae at 1 mg/mL after 18 hrs by disc diffusion assay; assay type: functional; conditions: read-out: IZ; summary of the method: as §2
Brain [7] = assay: Antioxidant activity in Wistar rat brain assessed as lipid peroxidation; assay type: functional, tissue-based
Escherichia coli [8] = assay: Antibacterial activity against Escherichia coli after 18 hrs; assay type: functional
Bacillus subtilis [9] = assay: Antibacterial activity against Bacillus subtilis at 2 mg/mL after 18 hrs by disc diffusion assay; assay type: functional; conditions: read-out: IZ; summary of the method: as §2
Klebsiella pneumoniae [10] = assay: Antibacterial activity against Klebsiella pneumoniae after 18 hrs; assay type: functional
Brain [11] = assay: Antioxidant activity in Wistar rat brain assessed as superoxide dismutase content; assay type: functional
Brain [12] = assay: Antioxidant activity in Wistar rat brain assessed as catalase content; assay type: functional
Bacillus subtilis [13] = assay: Antibacterial activity against Bacillus subtilis after 18 hrs; assay type: functional
Staphylococcus aureus [14] = assay: Antibacterial activity against Staphylococcus aureus after 18 hrs; assay type: functional
Staphylococcus aureus [15] = assay: Antibacterial activity against Staphylococcus aureus at 2 mg/mL after 18 hrs by disc diffusion assay; assay type: functional; conditions: read-out: IZ; summary of the method: as §2
Staphylococcus aureus [16] = assay: Antibacterial activity against Staphylococcus aureus at 1 mg/mL after 18 hrs by disc diffusion assay; assay type: functional; conditions: read-out: IZ; summary of the method: as §2
Klebsiella pneumoniae [17] = assay: Antibacterial activity against Klebsiella pneumoniae at 2 mg/mL after 18 hrs by disc diffusion assay; assay type: functional; conditions: read-out: IZ; summary of the method: as §2
[18] = Inhibition of superoxide dismutase in Wistar rat brain; assay type: tissue-based
Brain [19] = assay: Antioxidant activity in Wistar rat brain assessed as reduction in glutathione content; assay type: functional, tissue-based; summary of the method: as §1

Work on `COc1ccc2c3c1O[C@H]1C[C@@H](OP(=O)(Oc4ccc([N+](=O)[O-])cc4)OP(=O)(O)O)C=C[C@@]31CCN(C)C2` (stereo not given in full) yielded an EC50 (Brain [1]) of 3.33 µg/mL (≈ 5.86 µM), an Activity (Brain [2]) of 4.22 µg/mL and a zone of inhibition at 1000 µg/mL (Escherichia coli [3]) of 2.42 mm. It also gave an EC50 (Catalase) of 2.92 µg/mL (≈ 5.14 µM), a zone of inhibition at 2000 µg/mL (Escherichia coli [4]) of 4.97 mm and a zone of inhibition at 1000 µg/mL (Bacillus subtilis [5]) of 2.05 mm. For the same compound, the zone of inhibition at 1000 µg/mL (Klebsiella pneumoniae [6]) was 1.88 mm, the Activity (Brain [7]) was 72.2 µg/mL and the MIC (Escherichia coli [8]) was 0.46 µg/mL (≈ 0.809 µM). It also gave a zone of inhibition at 2000 µg/mL (Bacillus subtilis [9]) of 3.78 mm, an MIC (Klebsiella pneumoniae [10]) of 0.28 µg/mL (≈ 0.493 µM) and an Activity (Brain [11]) of 29.55 µg/mL. For the same compound, the Activity (Brain [12]) was 287.38 µg/mL, the MIC (Bacillus subtilis [13]) was 0.19 µg/mL (≈ 0.334 µM) and the MIC (Staphylococcus aureus [14]) was 0.76 µg/mL (≈ 1.34 µM). For the same compound, the zone of inhibition at 2000 µg/mL (Staphylococcus aureus [15]) was 4.56 mm, the zone of inhibition at 1000 µg/mL (Staphylococcus aureus [16]) was 2.38 mm and the zone of inhibition at 2000 µg/mL (Klebsiella pneumoniae [17]) was 5.45 mm. It also gave an EC50 [18] of 2.69 µg/mL (≈ 4.73 µM) and an EC50 (Brain [19]) of 2.15 µg/mL (≈ 3.78 µM).
`COc1ccc2c3c1O[C@H]1C[C@@H](OP(=O)(OCCO)N(CCCl)CCCl)C=C[C@@]31CCN(C)C2` (stereo not given in full) gave an EC50 (Brain [1]) of 2.87 µg/mL (≈ 5.36 µM), an Activity (Brain [2]) of 4.67 µg/mL and a zone of inhibition at 1000 µg/mL (Escherichia coli [3]) of 1.57 mm. For the same compound, the EC50 (Catalase) was 2.21 µg/mL (≈ 4.13 µM), the zone of inhibition at 2000 µg/mL (Escherichia coli [4]) was 3.18 mm and the zone of inhibition at 1000 µg/mL (Bacillus subtilis [5]) was 1.63 mm. The zone of inhibition at 1000 µg/mL (Klebsiella pneumoniae [6]) was 1.65 mm, the Activity (Brain [7]) was 68.2 µg/mL and the MIC (Escherichia coli [8]) was 0.5 µg/mL (≈ 0.934 µM). For the same compound, the zone of inhibition at 2000 µg/mL (Bacillus subtilis [9]) was 4.89 mm, the MIC (Klebsiella pneumoniae [10]) was 0.57 µg/mL (≈ 1.06 µM) and the Activity (Brain [11]) was 29.02 µg/mL. It also gave an Activity (Brain [12]) of 291.27 µg/mL, an MIC (Bacillus subtilis [13]) of 0.28 µg/mL (≈ 0.523 µM) and an MIC (Staphylococcus aureus [14]) of 0.42 µg/mL (≈ 0.784 µM). It also gave a zone of inhibition at 2000 µg/mL (Staphylococcus aureus [15]) of 5.02 mm, a zone of inhibition at 1000 µg/mL (Staphylococcus aureus [16]) of 3.03 mm and a zone of inhibition at 2000 µg/mL (Klebsiella pneumoniae [17]) of 4.76 mm. For the same compound, the EC50 [18] was 1.98 µg/mL (≈ 3.7 µM) and the EC50 (Brain [19]) was 2.02 µg/mL (≈ 3.77 µM).
